# Screening results deposited in PubChem BioAssay by several laboratories.
# CYP2C19 activ – activators of human cytochrome P450 2C19; P33261; recombinant CYP2C19, luciferin-H EGE luminescence; hits give high values; 0 = fully inhibited enzyme, 1 = untreated enzyme; activation factor at 5 µM; 96,000 tested, under 10 active;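 active = activation factor of at least 2 at 5 µM in the primary screen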;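 note: 0 = wells with 2.5 mM tranylcypromine and 1 = vehicle-only wells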
# Cav32 inh – blocks human Cav3.2 T-type calcium channel | B-score at 10 µM | hit rate 4% among 100,000 | O95180 | AID 449739 | Cav3.2-expressing cells, Fluo-4 calcium fluorescence FDSS; hits give low values;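 active = single-dose well whose peak fluorescence ratio is a statistical outlier from its plate by either plate-standardised score or position-corrected B-score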
# CYP2C9 act – CYP2C9 (human) activation. P11712. recombinant CYP2C9, luciferin-H conversion, luminescence; hits give high values; factor 1 = untreated enzyme, 0 = blocked. activation factor at 5 µM. hit rate 1.4% among 96,000;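 active = activation factor of 2 or more for CYP2C9 at a 5 µM dose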;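 note: 0 = sulfaphenazole-blocked wells and 1 = vehicle-only wells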
# Target sequence (P11712 whole entry, looked up): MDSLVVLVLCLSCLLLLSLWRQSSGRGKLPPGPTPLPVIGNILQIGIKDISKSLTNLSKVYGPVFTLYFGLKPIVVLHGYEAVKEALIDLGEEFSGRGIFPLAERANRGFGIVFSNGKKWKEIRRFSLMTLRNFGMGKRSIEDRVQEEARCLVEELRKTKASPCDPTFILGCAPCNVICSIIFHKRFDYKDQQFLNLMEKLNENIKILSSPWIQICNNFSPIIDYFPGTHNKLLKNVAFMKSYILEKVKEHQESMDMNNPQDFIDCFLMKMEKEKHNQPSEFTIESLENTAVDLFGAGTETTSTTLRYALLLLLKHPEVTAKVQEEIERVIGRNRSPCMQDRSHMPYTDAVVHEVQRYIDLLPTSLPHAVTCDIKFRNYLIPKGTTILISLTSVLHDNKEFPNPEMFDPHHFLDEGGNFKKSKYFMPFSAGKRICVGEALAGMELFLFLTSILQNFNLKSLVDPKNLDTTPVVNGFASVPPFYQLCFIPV
# Rev-RRE block – inhibitors of HIV-1 Rev-RRE RNA interaction. P05866. Rev peptide-RRE RNA binding, FRET. inhibition, % at 8 µM. hit rate 0.79% among 97,000. AID 704;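 active = inhibition above the screen-wide mean plus 3 SD, cut at about 35% in these data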;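 note: 0% = median DMSO wells and 100% = median Neomycin B control wells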
# Target sequence (P05866 whole entry, looked up): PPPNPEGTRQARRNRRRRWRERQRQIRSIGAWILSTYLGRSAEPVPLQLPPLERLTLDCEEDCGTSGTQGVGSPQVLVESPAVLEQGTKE
#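 System: Cy5-labelled duplex RRE RNA binding fluorescein-labelled HIV Rev peptide; Signal: fluorescein-to-Cy5 FRET, 480 nm excitation; Also added: labelled Rev peptide; Compound: one concentration, 8 µM nominal; Buffer or medium: HEPES pH 7.5 salt buffer with EDTA; Read-out: % inhibition of FRET ratio versus controls; Schedule: 5 min preincubation and 15 min binding, 25 °C.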
# CYP2C9 inh – blocks human cytochrome P450 2C9. P11712. CYP2C9 Supersomes, luciferin-H conversion, luminescence. inhibition, % at 5 µM. hit rate 20% among 96,000. AID 777;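 active = blocking of liver enzyme CYP2C9 beyond about 50% at 5 µM, limit read from the data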
# CYP2C19 inhib – inhibitors of human CYP2C19; P33261; CYP2C19 Supersomes, luciferin-H EGE luminescence, 30 min; inhibition, % at 5 µM; hit rate 21% among 96,000;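 active = CYP2C19 inhibition above a set limit at 5 µM in the primary screen, cut at about 50% in these data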;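 note: plate controls were negative control wells for no effect and 2.5 mM tranylcypromine positive control for full effect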
# An asterisk follows results filed as active; nt = no result shown. In the library only some 27% were active in any assay of this set; here they are far more common.
SMILES,CYP2C19 activ,Cav32 inh,CYP2C9 act,Rev-RRE block,CYP2C9 inh,CYP2C19 inhib
CCCCC(=O)Nc1sc2c(c1C(=O)OCC)CCC(C=O)=C2Cl,1,-0.021,0.9,4,10,2
CCCc1cc(=O)[nH]c(SCc2nc3ccccc3s2)n1,0.6,0.022,0.6,9,39,44
Cc1cc(C)nc(NS(=O)(=O)c2ccc(NC(=O)c3ccc4c(c3)OCO4)cc2)n1,0.9,0.045,0.5,nt,52*,9
COc1cc(SC)ccc1C(=O)NCCOc1c(C)cc(C)cc1C,0.8,0.33,1,12,0,20
C=CCc1ccc(OCCOc2ccc(/C=N/n3cnnc3)cc2OCC)c(OC)c1,0.4,0.56,0.6,-10,44,61*
Cc1nc(CC(=O)c2ccc(O)cc2O)cs1,0.8,0.45,0.8,0,25,23
OCCSc1c(F)c(SCCO)c(SCCO)c(F)c1SCCO,0.6,0.85,0.3,6,70*,40
Cc1ccccc1Cn1cnc2c(cnn2C(C)(C)C)c1=O,0.3,-2.6,0.7,1,27,68*
CN(C)C(=O)c1cc(F)ccc1Sc1cc(Cl)ccc1Cl,0,nt,0.5,0,50,98*
CC(/C=N/NC(=O)c1ccc(Br)cc1)=C\c1ccccc1,1,-0.012,0.7,4,30,-1
Cc1ccnc(NC(=O)CCC(=O)N(CC(=O)NCC2CCCO2)Cc2ccc(F)cc2)c1 (configuration not stated),1.1,-0.48,1,8,-3,-6
CC(C)C(OC(=O)c1ccco1)C(=O)NCc1ccco1 (configuration not stated),1,1,1.1,nt,-13,-3
CN1CCc2c(c3c(n2C)CCN(C)[C@H]3c2ccccc2F)[C@@H]1c1ccccc1F,0.9,0.75,0.7,-1,27,6
COC(=O)C(CCSC)NC(=O)c1cccc([N+](=O)[O-])c1 (configuration not stated),0.8,0.71,0.9,-2,10,25
Cc1ccc(C(=O)N2CCN(c3ccc(NC(=S)NC(=O)Cc4ccccc4)cc3)CC2)cc1,0.7,0.26,0.5,-7,52*,30
O=C(CSc1nnc2scc(-c3ccccc3)n12)Nc1ccc2c(c1)OCCO2,0.6,-1.1,0.5,2,53*,35
Cc1ccc(NC(=O)CCc2c(C)nc3ncnn3c2C)nc1,1.1,0.58,0.8,6,15,-6
CCCCOCCCNC(=O)CN1C(=O)c2ccccc2C1=O,1.1,0.87,1.1,7,-9,-6
COc1cccc(CNC(=O)Cc2c(C(=O)O)[nH]c3ccccc23)c1,1,1.4,0.5,9,52*,0
COCCNC(=O)c1ccc(CN2CCOCC2)cc1,nt,0.15,nt,4,nt,nt
Cc1ccc(S(=O)(=O)NCC(c2cccnc2)N(C)C)cc1 (configuration not stated),0.4,-0.21,0.9,3,7,61*
Cc1cc2c(N=O)c(NO)ccc2[nH]1,0.7,0.26,0.5,8,46,26
Cc1onc(-c2ccccc2Cl)c1C(=O)NCc1ccco1,0.5,-0.55,0.7,12,31,51*
COc1cccc(C2C(C(=O)c3cc4cccc(OC)c4o3)=C(O)C(=O)N2c2cc(C)on2)c1OC (configuration not stated),0.9,-0.21,0.1,-6,85*,10
COc1ccc(NC(=O)C2CCC(CNc3c(N4CCCCC4)c(=O)c3=O)CC2)cc1OC (configuration not stated),0.8,-0.033,0.6,2,36,19
SMILES,CYP2C19 activ,Cav32 inh,CYP2C9 act,Rev-RRE block,CYP2C9 inh,CYP2C19 inhib
Cc1cc(=O)oc2ccc(OCC(=O)N3CCc4ccccc43)cc12,0.8,1.5,0.3,3,72*,15
Cc1ccc(C)c(NC(=O)CSc2n[nH]c(-c3ccncc3)n2)c1,0.3,nt,0,3,96*,66*
Cc1ccc(N2C(=O)NC3(CCCCC3)C2=O)cc1,0.6,1.3,0.9,nt,9,42
Cn1nnnc1SCC(=O)Nc1cc(C(=O)O)cc(C(=O)O)c1,1,0.47,1,8,4,3
CCCc1nc(N2CCOCC2)c(C#N)c2c1CCCC2,0.2,-2.7,0.3,16,72*,82*
O=C(O)/C=C\C(=O)Nc1ccccc1C#Cc1ccc(Br)cc1,1,-1.7,0.1,0,87*,-3
Cc1cc(/C=C(/C#N)c2cccc(Cl)c2)c(C)n1C,0.7,nt,1,0,-2,32
Cc1c(Cl)c([N+](=O)[O-])nn1Cc1ccc(C(=O)N/N=C\c2cccc(Br)c2)o1,0.3,-6.4*,0.4,9,64*,68*
Cc1c(/C=C2\SC(=O)N(CC(=O)Nc3ccc4c(c3)OCO4)C2=O)c2ccccc2n1C,0.7,-0.49,1.1,0,-8,29
CC(C)CC(C(=O)O)N(Cc1ccccc1)Cc1ccccc1 (configuration not stated),nt,-2,nt,-3,nt,nt
CC(C)CN1C(=O)c2ccccc2C1(O)Cc1ccccc1 (configuration not stated),nt,-1.3,nt,-7,nt,nt
O=[N+]([O-])c1ccc(N=Nc2ccc(O)cc2O)cc1,0.3,-8.8*,0.4,2,57*,69*
CCCCCCN(C(=O)CCCCCN1C(=O)NC(c2ccc(C3CCCCC3)cc2)C(C(=O)OCc2ccccc2)=C1C)C(C(=O)NCCCC)c1ccc(OCC(=O)OC)c(C(=O)OC)c1 (configuration not stated),nt,-0.49,nt,nt,nt,nt
O=C(c1ccco1)N1CCN(C(=O)c2nn3cccnc3c2Cl)CC1,1.1,-0.16,1.1,6,-5,-5
CCCn1c(C(O)c2ccc(OC)cc2)nc2ccccc21 (configuration not stated),nt,-0.16,nt,3,nt,nt
Cc1cccc(-n2ccnc2SCC(=O)Nc2ccc3c(c2)OCCO3)c1,0.6,nt,0.3,5,70*,45
CC1CCCCC1NS(=O)(=O)c1ccc(S(=O)(=O)NCc2ccncc2)cc1 (configuration not stated),0,0.54,0,10,100*,98*
COc1ccc(C)cc1N(CC(N)=O)S(=O)(=O)c1ccc(C)cc1,0.1,nt,0.5,nt,54*,90*
CCOc1ccc(NC(=O)CN2C(=O)C3CCCN3C2=O)cc1 (configuration not stated),1.1,-1,1,6,2,-9
